The target in one test is Cathepsin B (Homo sapiens, UniProt P07858). Nature of the test: Cathepsin B-mediated hydrolysis of peptide constructs followed by HPLC. The format is biochemical. Particulars: Cathepsin B 1.34 × 10^−13 M, 25 °C, least-squares regression. A digest of the protocol:
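Substrate at 1·10^-7 M with cathepsin B (1.34·10^-13 M, activated by 1 mM DTT) in 50 mM sodium citrate pH 6.0, 1 mL, filter-sterilized, held dark at 25 °C. Repeated reversed-phase HPLC injections ran over ≥6× reaction half-life; UV detection at 220 nm. Percentage substrate remaining came from peak area versus known injected amount. Pseudo-first-order half-life given as mean ± SD; ≥3 repeats.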

The next test concerns MDAMB231. In words: In vitro uptake of GNRs, gold content by ICP-MS. The class given is cell-based, Human. Particulars: 10 μM CA074 for 12 hr, then peptide GNR 24 hr. The essentials:
(§1)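 Cells in 10% FBS medium (HT29 McCoy's, MDA MB231 DMEM, PANC1 RPMI 1640) at 37 °C, 5% CO2. At 70% confluence: 10 μM CA074 for 12 hr, then 0.05 OD GNR in serum-free medium for 24 hr. Cells washed, trypsinized, pelleted, dried at 56 °C and digested in aqua regia (60 °C, 4 hr). Gold measured by ICP-MS against gold standards, normalized to cell count; mean ± SEM.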

For a further test, the system named is HT29. In words: In vitro uptake of GNRs, gold content by ICP-MS. The format is cell-based, Human. Particulars: 10 μM CA074 for 12 hr, then peptide GNR 24 hr. A digest of the protocol:
as §1

Another test concerns PANC1. In words: In vitro uptake of GNRs, gold content by ICP-MS. Particulars: 10 μM CA074 for 12 hr, then peptide GNR 24 hr. The class given is cell-based, Human. A digest of the protocol:
as §1

A further test relates to HT29 xenograft tumors. Nature of the test: In vivo tumor uptake of GNRs, gold content by ICP-MS. Particulars: CA074 10 mg/kg i.p., peptide GNR 8 OD i.v., 24 hr. Also on record: species or system mice. A digest of the protocol:
(§2)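 Male athymic Swiss nude mice carried bilateral subcutaneous HT29, HCT116 and DLD1 xenografts (1×10^6 cells in PBS). At 7–8 mm tumors, mice were randomized, n=4/group. CA074 10 mg/kg i.p. daily; 100 μL of 8 OD GNR i.v. by tail vein on day 3 of CA074. At 24 hr, tumors and organs were harvested, weighed, lyophilized and digested in aqua regia. Gold by ICP-MS per gram dry tissue; mean ± SEM, unpaired two-tailed t-test.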

For another test, the system named is HCT116 xenograft tumors. Described as above. Details: species or system mice. As to conditions: CA074 10 mg/kg i.p., peptide GNR 8 OD i.v., 24 hr. The essentials: as §2

MeO-PEG20k-GGFGFVGGR9WC: the “degradation reaction half-life (t½) relative to native GFGFVG peptide” value on Cathepsin B is “about three-fold higher”.
Regarding `CCCNC(=O)[C@H]1O[C@@H]1C(=O)N[C@H](C(=O)N1CCC[C@H]1C(=O)O)[C@@H](C)CC` [CA074], the “change in peptide GNR uptake (ICP-MS) with CA074 compared to peptide GNRs alone” value in the test with MDAMB231, with HT29 and in the test on PANC1 was “two-fold reduction” in each case. Further, the “effect of inhibitor on peptide GNR uptake by xenograft tumors (ICP-MS)” value in the test on HT29 xenograft tumors and in the test with HCT116 xenograft tumors was “abrogates the increased uptake” each time.
Regarding MeO-PEG20k-GFGFVG [PEGylated GFGFVG], the “degradation reaction half-life (t½) relative to native GFGFVG peptide” value at Cathepsin B was “nearly three-fold”.

The record behind these values is article PMC10032210 (Biomaterials, 2022).
